From PubChem BioAssay
HSF1 inhib: HSF1 inhibitors in luciferase reporter cells, primary screen, cell-based, NIH3T3, luminescence. NIH3T3-HGL HSE-luciferase, MG132-induced, luminescence 8 h; stronger effect = lower value. activity change, negative = inhibition, % at 7.5 µM (by protocol). 300,000 compounds, 0.77% hits;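 active means more than half of replicate wells show activity change below -50%, luminescence cut by over half; inconclusive means some wells, but at most half, below -50%; inactive means no replicate well below -50%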;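 further: luciferase reports HSF-1 transcriptional activity via heat shock element; 0% = median of DMSO wells and -100% = zero luminescence signal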
HSF-1 act: HSF-1 activators, primary screen, NIH3T3-HGL cells, MG132 stress, luminescence, single point; activation, % at 9 µM; 300,000 compounds, 1.7% hits; NIH3T3-HGL HSF-1 luciferase reporter, 8 h; 100% = twice DMSO control signal;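 active means mean replicate activation of at least 50% with a set share of replicates each reaching 50%; inconclusive means only one of those two conditions met; inactive means mean below 50% and too few replicates reaching it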;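 further: 0% = median of the neutral control wells and 100% = twice that signal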
HSP90 refold inh: HSP90 inhibitors, primary screen, cell lysate, luminescence. Heat shock protein HSP 90 (rabbit reticulocyte lysate; luciferase refolding). Rabbit reticulocyte lysate, luciferase refolding luminescence, 3 h. inhibition, % at 5.6 µM. 290,000 compounds, 0.91% hits. AID 1789, 2009;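 active means inhibition above the screen-wide mean plus 3 SD, computed separately per campaign, cut at about 16% in these data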;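 further: 0% = DMSO wells and 100% = 60 µM geldanamycin wells; inhibitors lower the luminescence because luciferase stays unfolded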
HCV NS3 hel inh: inhibitors of HCV NS3 helicase, primary screen, biochemical, Cy5 molecular beacon fluorescence | Hepatitis C virus NS3 helicase | NS3 helicase DNA unwinding | inhibition, % at 10.9 µM | 290,000 compounds, 0.56% hits | AID 1800, 2009;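 active means inhibition above the mean of all tested compounds plus 3 SD, set per campaign, cut at about 35% in these data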;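 further: 0% = DMSO wells and 100% = thioflavine S control wells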
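test system = hepatitis C virus NS3 helicase domain fragment enzyme | reagent = annealed dual-labelled DNA beacon duplex, ATP-started | times = 1 h at 25 °C | detection = Cy5 fluorescence, 0 and 60 min reads | read-out basis = percent inhibition from t60/t0 fluorescence ratio | control set = DMSO and thioflavine S | replication = one well per compound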
Lipid droplet: inhibitors of hepatocyte lipid droplet formation, primary screen, imaging, high-throughput imaging, BODIPY stain; AML12 mouse hepatocytes, oleate lipid droplets; inhibition, % at 6.5 µM; 240,000 compounds, 0.4% hits;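 active means lipid droplet intensity inhibited by at least 50%, with more than 500 cells counted; inconclusive means wells with under 300 cells, treated as cytotoxic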
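Assay system: AML12 hepatocytes (mouse) / Also added: 100 µM oleic acid challenge / Times: overnight treatment with compound plus oleate / Detection: high-content imaging of BODIPY-stained droplets and DAPI nuclei / Evaluation: % inhibition of lipid droplet signal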
NS3 hel confirm: HCV NS3 helicase inhibitors, retest, confirmation, biochemical, Cy5 molecular beacon fluorescence, triplicate; 1,600 compounds, 31% hits; NS3 helicase DNA unwinding; shares compounds with HCV NS3 hel inh; inhibition, % at 10.9 µM; AID 1943, 2009;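 active means inhibition above the mean of all tested compounds plus 3 SD, cutoff set per campaign, cut at about 36% in these data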
FID counter trip: compounds displacing fluorescent DNA intercalator, artefact control for HCV NS3 helicase inhibitor project, biochemical, FID fluorescence, triplicate | shares compounds with HCV NS3 hel inh | DNA fluorescent intercalator displacement | inhibition, % at 7.9 µM | 1,600 compounds, 4% hits | AID 1945, 2009; in the data active means inhibition above about 37%;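 further: 0% = vehicle and 100% = reference compound; higher means more displacement of ethidium bromide from the DNA hairpin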
DNA FID DR: compounds displacing fluorescent intercalator from DNA, dose response, counter-screen for HCV NS3 helicase inhibitor project, biochemical, fluorescence. 120 tested, under 10 active. shares compounds with HCV NS3 hel inh. IC50, µM. fluorescent intercalator displacement from DNA; call rule not given here
Numbers without * were called inactive; ? = inconclusive; / = not tested or not shown. Rows were chosen to be rich in hits. Some 3.8% of all compounds tested hit in one or more screens of this group.

SMILES | HSF1 inhib | HSF-1 act | HSP90 refold inh | HCV NS3 hel inh | Lipid droplet | NS3 hel confirm | FID counter trip | others
COc1ccc(C2=NN(c3ccccc3)C(c3cn(CCC(=O)O)nc3-c3ccccc3)C2)cc1 (centres undefined) | 7.4 | -10.1 | -9.2 | -34.5 | 3.5 | / | /
Cc1ccc(/C=C2\SC(=S)N(NS(=O)(=O)c3ccc(C)cc3)C2=O)cc1 | 4.1 | 11.1 | -0.9 | 29.1 | 1.9 | / | /
Cc1cccc(NCc2nc3ccccc3n2Cc2ccccc2)c1 | 5.5 | 21.1 | 1.3 | 1.5 | / | / | /
Cc1ccccc1-c1n[nH]c(=S)n1/N=C/C=C/c1ccco1 | -1.9 | 3.8 | -1.6 | 37.7* | 5.8 | -5.0 | 7.0
Fc1cccc(NC(=S)NCc2ccccc2Cl)c1 | 9.6 | 8.3 | 1.3 | 7.4 | -49.7 | / | /
O=C(O)CSc1cccc[n+]1[O-] | 0.3 | 10.0 | -1.1 | -0.6 | 9.4 | / | /
C=CCn1c(SCC(C)=O)nc2scc(-c3ccco3)c2c1=O | 2.0 | 23.1 | 3.6 | 39.0* | 6.7 | -0.9 | 3.8
O=C(NC1CC2CCCC(C1)N2Cc1ccccc1)c1ccc([N+](=O)[O-])cc1 (centres undefined) | -1.1 | 7.1 | -2.1 | -8.5 | -3.3 | / | /
CC(C)(C)C(=O)C1=C(O)C(=O)N(Cc2ccccc2)C1c1ccccc1Cl (centres undefined) | -7.2 | 0.0 | 0.2 | 37.8* | -6.8 | 14.7 | -13.2
COc1cccc(OCCOc2ccc(/C=C3\C(=N)N4N=C(S(C)(=O)=O)SC4=NC3=O)cc2OC)c1 | 4.1 | 13.9 | 9.8 | 47.8* | -7.3 | 53.3* | 21.2
COC(=O)c1ccc(/C=C(\C#N)c2nc3ccccc3s2)cc1 | 9.9 | 22.4 | 4.0 | 6.8 | / | / | /
O=C(O)c1ccc(Nc2ncnc3c2cnn3Cc2ccccc2)cc1 | 1.5 | 30.2 | -4.3 | 2.6 | 18.5 | / | /
Cc1cc2nc3c(=O)n(CCc4ccccc4)c(=O)[nH]c3nc2cc1N | 20.1 | 59.0* | 1.0 | 38.1* | 30.3 | 6.0 | 8.8
COc1ccc(NS(=O)(=O)c2cccc(C(=O)NNC(=O)c3ccccc3OC)c2)cc1 | 3.4 | 29.9 | / | / | / | / | /
NNS(=O)(=O)c1ccc2c(c1)Cc1cc(S(=O)(=O)NN)ccc1-2 | -7.1 | 5.6 | 0.5 | 39.3* | 10.0 | -17.2 | 2.4
COc1ccc(Nc2nc(N)nc(CSc3nnc(N)s3)n2)cc1 | 11.5 | 37.2 | -1.6 | 3.1 | -2.0 | / | /
Cc1ccccc1N1C(S)=C(C#N)C(=O)NC1c1cccs1 (centres undefined) | -1.6 | -3.1 | -1.8 | 66.9* | 7.9 | -7.1 | 2.4
COC(=O)c1cc(N=Cc2c(O)c3ccccc3oc2=O)cc(C(=O)OC)c1 | -6.0 | 2.0 | -5.0 | 40.3* | -1.6 | 4.2 | 10.2
O=C(O)c1ccc2c(c1)C(=O)/C(=C\c1ccco1)C2=O | -0.5 | -1.5 | 12.4 | 62.5* | 6.9 | -14.8 | 10.8
O=c1c2cc(Br)ccc2nc(-c2ccc(Cl)cc2)n1O | -1.2 | -1.1 | 10.2 | 36.6* | 5.3 | 40.2* | 8.6
O=C(NCCS(=O)(=O)N1CCN(Cc2ccccc2)CC1)c1ccccc1 | 0.6 | 10.0 | / | / | / | / | /
O=C(Nc1ccccc1N1CCCC1)c1cccc(-c2cc3ccccc3oc2=O)c1 | 14.6 | 16.2 | 9.6 | 42.0* | -13.0 | -5.6 | -31.2
Cc1ccc(CSCC2Nc3ccc(C(=O)N4CCN(c5cccc(C)c5)C(C)C4)cc3NC2=O)cc1 (centres undefined) | -3.2 | -6.2 | 3.3 | 38.0* | 7.9 | -8.5 | -36.2
COCCn1c(=O)[nH]c(=O)c2c1nc(-c1ccc(-c3ccc(Cl)cc3[N+](=O)[O-])o1)n2Cc1ccccc1 | 3.7 | 20.9 | 1.4 | 36.3* | 26.2 | -6.3 | -37.8
O=C(O)c1ccccc1OCc1ccccc1Br | -0.5 | 7.6 | 0.4 | 4.1 | 15.4 | / | /
SMILES | HSF1 inhib | HSF-1 act | HSP90 refold inh | HCV NS3 hel inh | Lipid droplet | NS3 hel confirm | FID counter trip | others
CCOC(=O)c1sc(N2C(=O)C(O)=C(C(=O)c3ccco3)C2c2cccc([N+](=O)[O-])c2)nc1C (centres undefined) | 0.0 | -1.6 | 2.8 | 104.6* | 6.5 | 115.4* | 23.7
CCc1ccc2nc(Nc3nc(COC)cc(=O)[nH]3)nc(C)c2c1 | -5.0 | -3.2 | 0.4 | 7.0 | / | / | /
Cc1c(C#N)c(O)[nH]c(=O)c1N=Nc1ccc(S(N)(=O)=O)cc1 | -4.4 | 10.8 | 1.5 | 56.6* | 4.3 | -15.4 | 11.7
NS(=O)(=O)c1cc(C(=O)NC2CCSc3ccccc32)ccc1Cl (centres undefined) | -0.3 | 5.7 | -2.5 | 83.5* | -1.1 | 74.1* | 1.7
COc1cccc(OCC(=O)NNC(=O)c2ccc3ccccc3c2)c1 | -1.3 | -3.0 | 4.7 | -4.4 | -13.4 | / | /
NC(=O)Cn1c(=O)n(Cc2ccco2)c(=O)c2c3c(sc21)CCCCC3 | -4.2 | -8.6 | 3.6 | 38.7* | / | 4.8 | -13.0
O=C(N/N=C/c1cc(Cl)c(O)c(Cl)c1)c1cc2c(ccc3ccccc32)o1 | 4.6 | -6.4 | 1.2 | 44.9* | -3.7 | 52.6* | -6.0 | DNA FID DR=>79.4
Cc1ccc(C)c(-n2c(CNC(=O)c3ccco3)nnc2SCC(=O)Nc2nnc(C)s2)c1 | 16.1 | 33.4 | -4.0 | -2.5 | / | / | /
COc1cccc(C(N)=O)c1OC(=O)Cc1ccccc1F | -2.7 | 1.8 | -2.1 | 39.5* | 5.5 | 2.2 | 13.5
Cc1ccc(C(=O)c2no[n+]([O-])c2C(=O)c2ccc(C)cc2)cc1 | -7.0 | 11.3 | 2.3 | 7.1 | -40.1 | / | /
COc1ccc(/C=N/NC2=NS(=O)(=O)c3ccccc32)cc1OC(C)=O | -9.1 | -17.4 | 0.2 | 51.5* | -9.2 | -0.2 | -1.1
NC(=O)C1CCN(S(=O)(=O)c2cc3c4c(c2)CCN4C(=O)CC3)CC1 | -3.5 | -5.9 | / | / | / | / | /
COc1ccc(-c2nc(CS(=O)CC(=O)NC3CCCCC3C)c(C)o2)cc1 (centres undefined) | 2.7 | -2.2 | -1.4 | -3.4 | -4.3 | / | /
O=C1C(=Cc2ccco2)C(=O)c2ccccc21 | 6.5 | 15.5 | 0.4 | 50.0* | 5.5 | -19.5 | 19.2
CNc1ccc(Br)cc(C(=O)/C=C/c2cccc(OC)c2)c1=O | -0.3 | 1.9 | 0.6 | 43.5* | 2.4 | 53.5* | 14.7 | DNA FID DR=>79.4
CN(C)c1cccc2c(S(=O)(=O)N3CCCC3)cccc12 | 8.9 | -1.0 | 11.2 | 36.1* | 5.2 | -12.6 | -14.9
